Source: PubChem (several laboratories)
Hits are enriched below; roughly 1.3% of the tested compounds scored in any of these assays.
DDE Tn6 FP inh: DD(E)-Tn6 binding inhibition, primary FP screen | P02675 | AID 720509 | Fibrin DD(E) TRITC-Tn6 fluorescence polarization displacement | 0.21% of 370,000 active | inhibition, % at 8.3 µM;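 active = inhibition above a per-campaign cutoff: mean of compounds within control limits plus 3 SD, cut at about 15% in these data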;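 also: 0% = median of all compound wells on the plate and 100% = blocking peptide control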
Target sequence (P02675 whole entry, looked up): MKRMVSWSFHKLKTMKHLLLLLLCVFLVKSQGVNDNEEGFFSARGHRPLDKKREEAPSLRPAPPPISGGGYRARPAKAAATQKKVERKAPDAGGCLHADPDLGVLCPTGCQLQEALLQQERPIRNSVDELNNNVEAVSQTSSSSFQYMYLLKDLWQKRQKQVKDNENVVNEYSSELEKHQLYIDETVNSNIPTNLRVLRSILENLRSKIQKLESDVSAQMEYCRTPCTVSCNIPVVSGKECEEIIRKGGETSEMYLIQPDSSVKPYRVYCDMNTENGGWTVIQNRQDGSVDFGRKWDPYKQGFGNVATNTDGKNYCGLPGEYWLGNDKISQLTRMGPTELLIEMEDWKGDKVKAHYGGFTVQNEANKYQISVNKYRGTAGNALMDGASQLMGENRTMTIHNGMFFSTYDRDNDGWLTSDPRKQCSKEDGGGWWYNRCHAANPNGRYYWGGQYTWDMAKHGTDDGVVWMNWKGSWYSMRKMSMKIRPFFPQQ
CRFR2-BP ag: CRF-BP/CRF-R2 complex agonism | HEK293 CRF-R2/CRF-BP, calcium dye fluorescence (FLIPR); percent of saturating CRF peptide response | activation, % at 13.2 µM | 0.46% of 350,000 active | AID 588473;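 active = activation of at least 50%, plus an integration ratio under a set limit after plate pattern correction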;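 also: plate controls were neutral control wells without compound for no effect and CRF at EC100 for full effect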
DDE Tn7 FP inh: inhibitors of Tn7 peptide binding to human fibrin DD(E); P02675; FP displacement of FITC-Tn7 peptide from fibrin DD(E); 0% = median of compound wells per plate; inhibition, % at 8.3 µM; 0.13% of 370,000 active;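 active = inhibition above the mean of compounds falling within the control limits plus 3 SD of them, cut at about 14% in these data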;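 also: 0% = plate median of compound wells and 100% = 10 µM Aha-Tn7 peptide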
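Test system: human clot-derived fibrin DD(E) complex / Quantity: 2 µM final DD(E) protein / Incubation: 10 min plus 3 h, room temperature / Measured by: fluorescence polarization / Benchmarks: high control of 10 µM Aha-Tn7 peptide / Replicates: singlicate testing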
CRFBP-R2 block: CRF-BP/CRF-R2 complex antagonism; inhibition, % at 11.8 µM; AID 588475; 0.59% of 350,000 active; HEK293 CRF-R2/CRF-BP, CRF-induced calcium fluorescence;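 active = inhibition of the ligand-induced calcium signal above about 50% at the single tested concentration, limit read from the data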
The depositor's hits bear a star; · = no result shown.

SMILES | DDE Tn6 FP inh | CRFR2-BP ag | DDE Tn7 FP inh | CRFBP-R2 block
CCOC(=O)c1sc2nc(C)n(CC(=O)NCC3CCCO3)c(=O)c2c1C (stereo not given) | 3 | 0 | 1 | 58*
COCCn1c(SCC(=O)Nc2cccc(C(=O)OC)c2)nc2ccccc2c1=O | 4 | -4 | 0 | 71*
COc1cc(C(NC(=O)C(F)(F)F)C2CCCC=C2c2ccccc2)cc(OC)c1OC (stereo not given) | -6 | · | 8 | ·
C=CCOC(=O)C(CO)NC(=O)CCCC(=O)O (stereo not given) | 4 | · | -7 | ·
O=C(O)C1=C[C@@H](c2ccc(Br)cc2)C[C@@H](OCc2ccc(CO)cc2)O1 | 5 | -1 | -3 | 76*
Cc1nc2ccccc2n1CCOc1ccc([N+](=O)[O-])cc1 | 9 | -2 | -2 | 96*
CC1(C)CC(=O)C2=C(C1)c1c(ccc3ccccc13)NC2c1cc([N+](=O)[O-])cc([N+](=O)[O-])c1O (stereo not given) | -1 | -1 | 2 | 78*
O=C(N[C@H](C(=O)N1CCC[C@H]1C(=O)NCc1ccccc1)C1CCCCC1)c1ccc(Cl)c(Cl)c1 | -4 | · | -5 | ·
CC(=O)C1=C(C)NC(=S)NC1c1cc([N+](=O)[O-])ccc1O (stereo not given) | 8 | -3 | -8 | 100*
O=C(NCc1ccccc1)OCCN1C(=O)CCC12CCC(c1ccccc1)CC2 (stereo not given) | 6 | · | -3 | ·
Cc1ccc(CNC[C@@]23CO[C@H](c4ccc(Cl)cc4)N2[C@@H](c2ccc(Cl)cc2)SC3)o1 | 6 | · | 2 | ·
c1ccc(Nc2cccc(Nc3ccccc3)c2)cc1 | 0 | -2 | -5 | 36
CCNC(=O)N1CCN(c2ccc(N3CCN(Cc4ccccc4)[C@H](C)C3)c(C)c2)[C@@H](C)C1 | 3 | · | -2 | ·
COc1cc(C(=O)NC2CCCCN(Cc3cccc(C(F)(F)F)c3)C2=O)cc(OC)c1OC (stereo not given) | 1 | · | -3 | ·
COC(=O)C1=C(C)N(Cc2ccccc2)C(=O)N[C@H]1CCc1ccccc1 | 5 | 0 | 4 | 82*
N#Cc1c(N)n(-c2ccccc2N)c2nc3ccccc3nc12 | 6 | -5 | -2 | 19
CC(C)c1nc2c(c(=O)c3ccccc3n2C)c(=O)n1CCc1ccccc1 | -3 | 72* | -2 | 11
Cc1cccc(N2C(=O)c3cccc4c(N)ccc(c34)C2=O)c1 | 9 | 268* | 11 | -219
Cc1ccc(Cn2cc(COC(=O)NCC(C)C)nn2)cc1 | 3 | · | -1 | ·
Cc1nn(-c2ccccc2)c(C)c1NC(=O)COC(=O)c1ccccc1OC(F)F | 0 | 1 | -6 | 58*
O=C(O)COc1ccc(/C=C/c2ccc3cccc([N+](=O)[O-])c3n2)cc1 | -6 | -2 | 5 | 20
CCOc1cccc(CNc2ccc(O)cc2)c1OCc1ccc(Cl)cc1 | 15* | 0 | -7 | 23
NC(=O)C1=C[C@H](c2ccc(Br)cc2)C[C@H](OCc2ccc(CO)cc2)O1 | 2 | -1 | 7 | 12
O=C(O)Cn1nc(-c2ccc(F)cc2)oc1=O | 2 | -1 | -5 | 28
COCCn1nnnc1C(c1ccccc1)N1CCN(C)CC1 (stereo not given) | -8 | -1 | -1 | 22
SMILES | DDE Tn6 FP inh | CRFR2-BP ag | DDE Tn7 FP inh | CRFBP-R2 block
CCN1C(=O)c2cccc3c(Cl)ccc(c23)C1=O | -7 | -3 | -3 | -10
O=c1oc2c3c4c(cc2s1)CCCN4CCC3 | 2 | 2 | 7 | -11
CC1N(C)c2cc(NC(=O)c3ccco3)c(P(=O)(Nc3ccc([N+](=O)[O-])cc3)N3CCOCC3)cc2C1(C)C (stereo not given) | -6 | -2 | -7 | -26
O=[N+]([O-])c1ccc(Cn2ccc3ccc(-c4ccc5ccn(Cc6ccccc6)c5c4)cc32)cc1 | 4 | · | 0 | ·
Cc1ccc(-c2nn(C)c(=O)c3ccccc23)cc1CO | 0 | -3 | 5 | 69*
CCOC(=O)CC1C(=O)NCCN1C(=O)c1ccc(C)cc1 (stereo not given) | -2 | 0 | -4 | -4
CCOC(=O)[C@@]12CN(C(=O)OC(C)(C)C)CC=C1N(Cc1ccc(OC)cc1)C(=O)[C@H]2CC(=O)NCCC(C)C | -9 | · | -3 | ·
COC(=O)[C@]12C[C@H](CC(=O)N3CCCC3)C(=O)N(Cc3ccco3)C1=C[C@H](C(C)C)O[C@@H]2C1CC1 | -2 | · | -3 | ·
Cc1cc(N2CCCCC2)nc(N)n1 | -3 | 235* | -9 | -47
CCCn1c(=NC(=O)c2ccncc2)c(C#N)cc2c(=O)n3cccc(C)c3nc21 | · | -1 | · | 5
COc1cccc(CNC(=O)c2cc3c(C)nc4ccccc4c3o2)c1 | -2 | -6 | 3 | -17
O=C(NCc1ccco1)C1CC(c2ccccc2O)=NO1 (stereo not given) | -4 | 77* | -10 | -55
CS(=O)(=O)N1CCN(C(=O)COc2ccc3ccccc3c2)CC1 | -6 | 0 | -8 | 64*
CC1CCN(c2ccc(C(=O)O)cc2NS(=O)(=O)c2cccc3cccnc23)CC1 | 0 | · | 6 | ·
COc1ccc(NC(=O)CCCC2CCCCC2)cc1S(=O)(=O)N1CCCCC1 | -5 | -2 | -1 | 64*
COc1cc(/C=C2\SC(=O)N(Cc3ccc(Cl)cc3)C2=O)cc([N+](=O)[O-])c1O | 1 | 0 | -9 | 55*
CCOC(=O)[C@]12CCCC=C1N(Cc1ccc(OC)cc1)C(=O)[C@@H]2CC(=O)NCc1ccccc1 | -2 | · | -4 | ·
Cc1ccccc1C(=O)NNC(=S)NC(=O)COc1ccccc1 | -3 | 129* | 3 | 11
Nc1ccc2nc3c(=O)n(CCc4ccccc4)c(=O)[nH]c3nc2c1 | -1 | 195* | 8 | -143
Brc1ccc(CSc2nnc(Cc3c[nH]c4ccccc34)o2)cc1 | 6 | -3 | 0 | 50*
COC(=O)CC#C[C@@H](C)[C@H](NS(=O)(=O)c1ccc(C)cc1)C(C)(C)C | -9 | · | 4 | ·
CCOc1ccc(N(CC(=O)Nc2c(C)n(C)n(-c3ccccc3)c2=O)S(=O)(=O)c2cc(OC)ccc2OC)cc1 | -4 | · | 0 | ·
O=C(Nc1cc(C(F)(F)F)ccc1Cl)c1cccnc1 | 1 | 106* | 1 | -64
CCN(CC)c1ccc2cc(C(N)=O)c(=N)oc2c1 | 5 | 258* | -1 | -249
CN(C)CCCNC(=O)C[C@H]1C[C@H](C(=O)N2CCOCC2)[C@@]2(C)c3[nH]c4ccc(Cl)cc4c3CCN2C1=O | 2 | 1 | 4 | 95*
CCOc1ccc(CCNC(=O)C2CCCN(c3ncnc4c3nc3n4CCCCC3)C2)cc1 (stereo not given) | -5 | -2 | 3 | 115*
